Source: ChEMBL document CHEMBL4196179, “Synthesis and Pharmacological Evaluation of Noscapine-Inspired 5-Substituted Tetrahydroisoquinolines as Cytotoxic Agents” (J Med Chem, 2018)
The source made the active and inactive calls. The calls are words filed in the database; no cut-off is given here.

How the values were obtained:
MCF7 [1] = test: Cell cycle arrest in human MCF7 cells assessed as increase in accumulation at G2/M phase at 10 uM after 18 hrs by Hoechst 33342 staining based FACS analysis relative to control; assay type: functional
Outline: (§1)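 Cells seeded 48 h beforehand, treated 18 h with test compounds at 10 µM or vincristine at 100 nM, then trypsinised and stained with Hoechst 33342 for 60 min; FACS read at 450 nm; % G2/M increase calculated relative to 0.1% DMSO vehicle; mean ± SEM of three independent experiments.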

PANC-1 [2] = test: Cell cycle arrest in human PANC1 cells assessed as increase in accumulation at G2/M phase at 10 uM after 18 hrs by Hoechst 33342 staining based FACS analysis relative to control; assay type: functional; outline: as §1
PANC-1 [3] = test: Cell cycle arrest in human PANC1 cells assessed as accumulation at G2/M phase at 100 nM after 18 hrs by Hoechst 33342 staining based FACS analysis (reference value: 13.7%); assay type: functional
PANC-1 [4] = test: Cell cycle arrest in human PANC1 cells assessed as accumulation at S phase at 100 nM after 18 hrs by Hoechst 33342 staining based FACS analysis (reference value: 11.1%); assay type: functional
PANC-1 [5] = test: Cell cycle arrest in human PANC1 cells assessed as accumulation at G1 phase at 100 nM after 18 hrs by Hoechst 33342 staining based FACS analysis (reference value: 70.7%); assay type: functional
MCF7 [6] = test: Cell cycle arrest in human MCF7 cells assessed as increase in accumulation at G2/M phase at 100 nM after 18 hrs by Hoechst 33342 staining based FACS analysis relative to control; assay type: functional; outline: as §1
PANC-1 [7] = test: Cell cycle arrest in human PANC1 cells assessed as increase in accumulation at G2/M phase at 100 nM after 18 hrs by Hoechst 33342 staining based FACS analysis relative to control; assay type: functional; outline: as §1
PC-3 = test: Cytotoxicity against human PC3 cells assessed as reduction in cell viability after 5 days by cellTiter-blue assay; assay type: functional, cell-based; conditions: PC-3, 120 h
MCF7 [8] = test: Cytotoxicity against human MCF7 cells assessed as reduction in cell viability after 5 days by cellTiter-blue assay; assay type: functional, cell-based; conditions: MCF7, 120 h
Sus scrofa [9] = species: Sus scrofa; test: Stabilization of pig tubulin assessed as Vmax of tubulin polymerization at 10 uM after 60 mins turbidimetric analysis (reference value: 27 +/- 2 milliOD/min)
[10] = Binding affinity to recombinant P-gp cys-less mutant (unknown origin) in proteoliposomes assessed as increase in ATP hydrolysis rate after 40 mins by colorimetric assay; parameters: species or system Homo sapiens
Outline: (§2)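 P-gp expressed in High-Five insect cells via recombinant baculovirus, IMAC-purified and reconstituted into proteoliposomes; 0.1-0.5 µg incubated with 2 mM ATP and drug at 10^-9 to 10^-4 M for 40 min at 37 °C; liberated Pi measured colorimetrically; EC50 and extent of stimulation from dose-response fit against drug-free basal activity.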

Homo sapiens [11] = species: Homo sapiens; test: Binding affinity to recombinant P-gp cys-less mutant (unknown origin) in proteoliposomes assessed as increase in ATP hydrolysis rate at 10^-9 to 10^-4 M after 40 mins by colorimetric assay relative to basal control; outline: as §2
NCI/ADR-RES [12] = test: Inhibition of P-gp in human NCI/ADR-RES cells assessed as rate of calcein-AM accumulation at 1 uM by fluorescence assay; assay type: cell-based
Outline: (§3)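 Cells seeded at 2 × 10^3/well and grown 2 d, washed and placed in HBSS; test compound added at 2X in HBSS with DMSO ≤1% final, then calcein-AM at 1 µM final; intracellular fluorescence followed over time, rate taken as slope from linear regression.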

PANC-1 [13] = test: Cell cycle arrest in human PANC1 cells assessed as accumulation at G2/M phase at 10 uM after 18 hrs by Hoechst 33342 staining based FACS analysis (reference value: 13.7%); assay type: functional
MCF7 [14] = test: Synergistic antiproliferative activity against human MCF7 cells assessed as reduction in cell viability at 1 uM after 6 days in presence of vinblastine by MTT assay; assay type: functional
MCF7 [15] = test: Antiproliferative activity against human MCF7 cells after 6 days by MTT assay; assay type: functional, cell-based; conditions: MCF7, 144 h
Outline: (§4)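 Cells seeded overnight at 1500/well, then exposed to a range of concentrations for 6 d; viability by MTT (570 nm, background-subtracted, normalised to untreated control = 100%); EC50 from sigmoidal dose-response fit by non-linear least squares; mean ± SEM of at least 8 independent observations. MCF-7 in MEMα + 10% FBS; NCI/AdrRES in DMEM + 10% FCS with periodic 3 µM doxorubicin selection.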

PANC-1 [16] = test: Cell cycle arrest in human PANC1 cells assessed as accumulation at G1 phase at 10 uM after 18 hrs by Hoechst 33342 staining based FACS analysis (reference value: 70.7%); assay type: functional
Homo sapiens [17] = species: Homo sapiens; test: Inhibition of P-gp in human NCI/ADR-RES cells assessed as potentiation of vinblastine-induced cytotoxicity by measuring combination index at 0.3 uM compound concentration after 6 days by MTT assay; assay type: cell-based
Homo sapiens [18] = species: Homo sapiens; test: Inhibition of P-gp in human NCI/ADR-RES cells assessed as potentiation of vinblastine-induced cytotoxicity by measuring combination index at 0.1 uM compound concentration after 6 days by MTT assay; assay type: cell-based
Sus scrofa [19] = species: Sus scrofa; test: Inhibition of pig tubulin polymerization assessed as Vmax of tubulin polymerization at 10 uM after 60 mins turbidimetric analysis (reference value: 27 +/- 2 milliOD/min)
MCF7 [20] = test: Effect on calcein-AM accumulation in human wild type MCF7 cells at 1 uM by fluorescence assay; assay type: functional, cell-based; outline: as §3
Homo sapiens [21] = species: Homo sapiens; test: Inhibition of P-gp in human NCI/ADR-RES cells assessed as potentiation of vinblastine-induced cytotoxicity by measuring combination index at 1 uM compound concentration after 6 days by MTT assay; assay type: cell-based
MCF7 [22] = test: Synergistic antiproliferative activity against human MCF7 cells assessed as reduction in cell viability at 0.1 uM after 6 days in presence of vinblastine by MTT assay; assay type: functional
PANC-1 [23] = test: Cell cycle arrest in human PANC1 cells assessed as accumulation at S phase at 10 uM after 18 hrs by Hoechst 33342 staining based FACS analysis (reference value: 11.1%); assay type: functional
NCI/ADR-RES [24] = test: Antiproliferative activity against human NCI/ADR-RES cells after 6 days by MTT assay; assay type: functional, cell-based; conditions: 144 h; outline: as §4
MCF7 [25] = test: Synergistic antiproliferative activity against human MCF7 cells assessed as reduction in cell viability at 0.3 uM after 6 days in presence of vinblastine by MTT assay; assay type: functional
[26] = Ratio of IC50 for human NCI/ADR-RES cells to IC50 for human MCF7 cells; assay type: functional
Outline: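 IC50 in doxorubicin-selected P-gp-expressing NCI/AdrRES cells divided by IC50 in parental MCF-7, each from 6 d MTT viability dose-response curves fitted by non-linear regression.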

Q: Which Activity (MCF7 [1]) does the source give for `COc1ccc(CC2c3c(c(Br)c4c(c3OC)OCO4)CCN2C)cc1` (stereo unspecified) here?
A: Its Activity is 180%.

Q: What about the Activity (PANC-1 [2]) of the same compound?
A: The Activity was 226%.

Q: With `CC[C@]1(O)C[C@H]2CN(CCc3c([nH]c4ccccc34)[C@@](C(=O)OC)(c3cc4c(cc3OC)N(C=O)[C@H]3[C@@](O)(C(=O)OC)[C@H](OC(C)=O)[C@]5(CC)C=CCN6CC[C@]43[C@@H]65)C2)C1` [VINCRISTINE] as the compound, how does the Activity (PANC-1 [3]) read?
A: Its Activity is 64.1%.

Q: What about the Activity (PANC-1 [4]) of the same compound?
A: The Activity was 9.7%.

Q: What about the Activity (PANC-1 [5]) of the same compound?
A: Its Activity is 21.2%.

Q: What about the Activity (MCF7 [6]) of the same compound?
A: Its Activity is 283%.

Q: And the Activity (PANC-1 [7])?
A: The Activity was 265%.

Q: Which results are given for `CCNC(=O)N1CCc2cc3c(c(OC)c2[C@@H]1[C@H]1OC(=O)c2c1ccc(OC)c2OC)OCO3`?
A: EC50 (PC-3): 6.7 µM; EC50 (MCF7 [8]): 3.6 µM

Q: Which Vmax (milli optical density/minute) (Sus scrofa [9]) does the source give for `CC(=O)O[C@H]1C(=O)[C@@]2(C)[C@H]([C@H](OC(=O)c3ccccc3)[C@]3(O)C[C@H](OC(=O)[C@H](O)[C@@H](NC(=O)c4ccccc4)c4ccccc4)C(C)=C1C3(C)C)[C@]1(OC(C)=O)CO[C@@H]1C[C@@H]2O` here?
A: The Vmax (milli optical density/minute) was 76.

Q: With `CCNC(=O)N1CCc2c(Br)c3c(c(OC)c2C1c1ccc(OC)cc1)OCO3` (stereo unspecified) as the compound, how does the Activity (MCF7 [1]) read?
A: Its Activity is 18%.

Q: What about the Activity (PANC-1 [2]) of the same compound?
A: The Activity was 21%.

Q: With `COC(=O)C1=C(C)NC(C)=C(C(=O)OCCN(C)Cc2ccccc2)C1c1cccc([N+](=O)[O-])c1` (stereo unspecified) [NICARDIPINE] as the compound, how does the EC50 [10] read?
A: The EC50 was 4.7 µM.

Q: And the fold change (FC) (Homo sapiens [11])?
A: The fold change (FC) was 13.6.

Q: What about the Activity (NCI/ADR-RES [12]) of the same compound?
A: Its Activity is 107 RFU/min.

Q: Which Activity (MCF7 [1]) does the source give for `COc1cccc(C2c3c(c(Br)c4c(c3OC)OCO4)CCN2C)c1OC` (stereo unspecified) here?
A: Its Activity is 29%.

Q: And the Activity (PANC-1 [2])?
A: The Activity was 16%.

Q: Which results are given for `CCNC(=O)N1CCc2c(Br)c3c(c(OC)c2C1c1ccc(OC)c(OC)c1)OCO3` (stereo unspecified)?
A: Activity (MCF7 [1]): -6%; Activity (PANC-1 [2]): 11%

Q: With `CCNC(=O)N1CCc2c(Br)c3c(c(OC)c2C1Cc1ccc(OC)c(OC)c1)OCO3` (stereo unspecified) as the compound, how does the Activity (MCF7 [1]) read?
A: The Activity was 12%.

Q: And the Activity (PANC-1 [2])?
A: Its Activity is -10%.

Q: Which results are given for `COc1c2c(c(Br)c3c1C(c1ccccc1)N(C)CC3)OCO2` (stereo unspecified)?
A: Activity (MCF7 [1]): 18%; Activity (PANC-1 [2]): -7%

Q: Which Activity (PANC-1 [13]) does the source give for `CCNC(=O)N1CCc2c(Br)c3c(c(OC)c2C1Cc1ccc(OC)cc1)OCO3` (stereo unspecified) here?
A: Its Activity is 36.8%.

Q: What about the CI (MCF7 [14]) of the same compound?
A: Its CI is 1.5.

Q: What about the Activity (MCF7 [1]) of the same compound?
A: Its Activity is 208%.

Q: What about the IC50 (MCF7 [15]) of the same compound?
A: Its IC50 is 2700 nM.

Q: What about the Activity (PANC-1 [16]) of the same compound?
A: Its Activity is 53.5%.

Q: And the CI (Homo sapiens [17])?
A: The CI was 0.57.

Q: And the CI (Homo sapiens [18])?
A: The CI was 0.6.

Q: And the Vmax (milli optical density/minute) (Sus scrofa [19])?
A: The Vmax (milli optical density/minute) was 20.

Q: What about the Activity (MCF7 [20]) of the same compound?
A: Its Activity is “inactive”.

Q: And the EC50 [10]?
A: The EC50 was 2.4 µM.

Q: And the CI (Homo sapiens [21])?
A: The CI was 0.95.

Q: What about the CI (MCF7 [22]) of the same compound?
A: The CI was 1.09.

Q: And the Activity (PANC-1 [23])?
A: Its Activity is 7.7%.

Q: And the fold change (FC) (Homo sapiens [11])?
A: The fold change (FC) was 6.2.

Q: What about the Activity (NCI/ADR-RES [12]) of the same compound?
A: The Activity was 78 RFU/min.

Q: What about the Activity (PANC-1 [2]) of the same compound?
A: Its Activity is 175%.

Q: What about the IC50 (NCI/ADR-RES [24]) of the same compound?
A: The IC50 was 2500 nM.

Q: What about the CI (MCF7 [25]) of the same compound?
A: The CI was 1.02.

Q: For `CC[C@]1(O)C[C@@H]2CN(CCc3c([nH]c4ccccc34)[C@@](C(=O)OC)(c3cc4c(cc3OC)N(C)[C@H]3[C@@](O)(C(=O)OC)[C@H](OC(C)=O)[C@]5(CC)C=CCN6CC[C@]43[C@@H]65)C2)C1` [VINBLASTINE], which IC50 (MCF7 [15]) is on record?
A: The IC50 was 0.36 nM.

Q: And the “Ratio IC50” value [26]?
A: Its value is 267.

Q: What about the IC50 (NCI/ADR-RES [24]) of the same compound?
A: The IC50 was 96 nM.

Q: Which results are given for `COc1cc(C2c3c(c(Br)c4c(c3OC)OCO4)CCN2C)cc(OC)c1OC` (stereo unspecified)?
A: Activity (MCF7 [1]): 48%; Activity (PANC-1 [2]): 12%
